Source: ChEMBL document CHEMBL1671864, “First assessment in humans of the safety, tolerability, pharmacokinetics, and ex vivo pharmacodynamic antimalarial activity of the new artemisinin derivative artemisone” (Antimicrob Agents Chemother, 2008)
In brackets after ≈: the same amount, converted by molar mass.

Key:
[1] = Cmax in healthy human plasma at 30 mg, po administered as single ascending doses as solution during 10 hrs overnight fasting state; format: ADME, organism-based; design: dose 30 mg, route oral
In short: (§1)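 Healthy Caucasian male volunteers, single oral dose with 240 ml water after a 10-h overnight fast. Heparinised venous blood was drawn predose and at 0.25–14 h. Plasma was stored frozen. Parent drug and metabolites M1–M3 were measured by LC/MS-MS (MRM, deuterated internal standard). Noncompartmental analysis gave Cmax observed, t1/2 = 0.693/kel (terminal regression) and MRT = AUMC/AUC. Values are geometric means.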

[2] = Apparent oral clearance in healthy human at 10 mg, po administered as single ascending doses as solution during 10 hrs overnight fasting state; format: ADME, organism-based; conditions: in vivo
In short: (§2)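 Single ascending oral doses in healthy Caucasian men, given fasted (10-h overnight) with 240 ml water: 10, 20, 30 or 40 mg as oral solution, or 80 mg as IR tablets. Parent plasma levels by LC/MS-MS over 0.25–14 h. Noncompartmental analysis: kel by terminal-phase least-squares regression, AUC extrapolated to infinity, CL/F = dose/AUC, V/F = CL/F÷kel.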

[3] = AUC in healthy human plasma at 40 mg, po administered as two 20 mg immediate release tablets daily for 3 days during 10 hrs overnight fasting state measured after 1 day; format: ADME, organism-based; design: time < 10 hr, dose 40 mg, route oral
In short: (§3)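 Healthy Caucasian males took 40 mg (2×20-mg IR tablets) or 80 mg (4 tablets) orally daily for 3 days after a 10-h fast. Plasma parent drug was measured by LC/MS-MS from predose to 14 h after the first and third doses. Noncompartmental analysis: AUC by log-linear trapezoid extrapolated via kel, CL/F = dose/AUC, V/F = CL/F÷kel, geometric means.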

[4] = Tmax in healthy human plasma at 80 mg, po administered as single immediate release tablets during 10 hrs overnight fasting state; format: ADME, organism-based
In short: (§4)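 Healthy Caucasian male volunteers (n=6 active, 2 placebo, randomized), single 80 mg dose as four 20-mg tablets with 240 ml water after 10-h fast. Venous lithium-heparin plasma sampled predose and 0.25–14 h; analysed by LC/MS-MS (MRM, deuterated internal standard). Noncompartmental analysis; Tmax observed directly; MRT = AUMC/AUC with extrapolation to infinity via kel.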

[5] = Tmax in healthy human plasma at 10 mg, po administered as single ascending doses as solution during 10 hrs overnight fasting state; format: ADME, organism-based
In short: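 Healthy Caucasian male volunteers, randomized within each dose group against placebo, given a single oral solution with 240 ml water after a 10-h overnight fast. Plasma sampled predose and at 0.25–14 h, quantified by LC/MS-MS (MRM, deuterated internal standard). Tmax read directly from individual noncompartmental concentration–time data.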

[6] = AUC in healthy human plasma at 80 mg, po administered as four 20 mg immediate release tablets daily for 3 days during 10 hrs overnight fasting state measured after 3 day; format: ADME, organism-based; design: time < 10 hr, dose 80 mg, route oral; in short: as §3
[7] = Half life in healthy human plasma at 40 mg, po administered as two 20 mg immediate release tablets daily for 3 days during 10 hrs overnight fasting state measured after 3 day; format: ADME, organism-based
In short: (§5)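 Healthy Caucasian males took tablets once daily for 3 days with 240 ml water after a 10-h fast. Heparinised blood was drawn predose and at 0.25–14 h after the first and last doses. Plasma parent drug and metabolites M1–M3 were measured by LC/MS-MS (MRM, deuterated internal standard). Noncompartmental analysis gave Cmax observed, t1/2 = 0.693/kel and MRT = AUMC/AUC. Values are geometric means.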

[8] = Apparent oral clearance in healthy human at 80 mg, po administered as four 20 mg immediate release tablets daily for 3 days during 10 hrs overnight fasting state measured after 3 day; format: ADME, organism-based; conditions: in vivo; in short: as §3
[9] = Mean residence time in healthy human at 80 mg, po administered as single immediate release tablets during 10 hrs overnight fasting state; format: ADME, organism-based; conditions: in vivo; in short: as §4
[10] = Apparent volume of distribution with respect to the bioavailability in healthy human at 10 mg, po administered as single ascending doses as solution during 10 hrs overnight fasting state; format: ADME, organism-based; conditions: in vivo, read-out: Vc/F; in short: as §2
[11] = AUC in healthy human plasma at 10 mg, po administered as single ascending doses as solution during 10 hrs overnight fasting state; format: ADME, organism-based; design: dose 10 mg, time < 10 hr, route oral; in short: as §2
Homo sapiens [12] = test: Toxicity in healthy human assessed as occurrence of clinically relevant changes in vital signs at 80 mg, po administered daily for 3 days as four 20-mg immediate-release tablets during 10 hrs overnight fasting state; format: organism-based; conditions: in vivo
In short: (§6)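 Healthy Caucasian men received single ascending doses (10–40 mg solution, 80 mg tablets) or 3-day daily tablet courses, all fasting, with randomized placebo controls. Supine blood pressure, heart rate and resting 12-lead ECG were recorded before and after dosing.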

[13] = Apparent oral clearance in healthy human at 40 mg, po administered as two 20 mg immediate release tablets daily for 3 days during 10 hrs overnight fasting state measured after 3 day; format: ADME, organism-based; conditions: in vivo; in short: as §3
[14] = Apparent oral clearance in healthy human at 40 mg, po administered as two 20 mg immediate release tablets daily for 3 days during 10 hrs overnight fasting state measured after 1 day; format: ADME, organism-based; conditions: in vivo; in short: as §3
[15] = Mean residence time in healthy human at 80 mg, po administered as four 20 mg immediate release tablets daily for 3 days during 10 hrs overnight fasting state measured after 3 day; format: ADME, organism-based; conditions: in vivo; in short: as §5
[16] = AUC in healthy human plasma at 30 mg, po administered as single ascending doses as solution during 10 hrs overnight fasting state; format: ADME, organism-based; design: time < 10 hr, dose 30 mg, route oral; in short: as §2
Homo sapiens [17] = test: Toxicity in healthy human assessed as occurrence of changes in electrocardiogram parameters at 80 mg, po administered daily for 3 days as four 20-mg immediate-release tablets during 10 hrs overnight fasting state; format: organism-based; conditions: in vivo; in short: as §6
[18] = Cmax in healthy human plasma at 40 mg, po administered as single ascending doses as solution during 10 hrs overnight fasting state; format: ADME, organism-based; design: dose 40 mg, route oral; in short: as §1
Plasmodium falciparum = test: Antimalarial activity against Plasmodium falciparum K1 in human plasma assessed as inhibition of hypoxanthine uptake by intraerythrocytic malaria parasites by hypoxanthine incorporation assay; format: functional, organism-based
In short: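 K1 or TM90-C2A parasites were sorbitol-synchronized and cultured in RPMI 1640. Drug was diluted in drug-free human serum (0.04–40 ng/ml) or subject plasma was diluted twofold (8–8,192). Parasites were added at 2% hematocrit, 1% parasitemia (>95% rings), and [3H]hypoxanthine uptake was measured over 48 h. IC50 or ID50 came from concentration or dilution-response curves. Equivalent concentration = ID50 × IC50.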

[19] = Half life in healthy human plasma at 40 mg, po administered as two 20 mg immediate release tablets daily for 3 days during 10 hrs overnight fasting state measured after 1 day; format: ADME, organism-based; in short: as §5
[20] = Mean residence time in healthy human at 80 mg, po administered as four 20 mg immediate release tablets daily for 3 days during 10 hrs overnight fasting state measured after 1 day; format: ADME, organism-based; conditions: in vivo; in short: as §5
[21] = AUC in healthy human plasma at 80 mg, po administered as four 20 mg immediate release tablets daily for 3 days during 10 hrs overnight fasting state measured after 1 day; format: ADME, organism-based; design: dose 80 mg, time < 10 hr, route oral; in short: as §3
Plasma = test: Ratio of AUC (0 to infinity) in healthy human plasma at 80 mg, po administered as four 20 mg immediate release tablets daily for 3 days during 10 hrs overnight fasting state measured after 1 day to AUC (0 to infinity) in healthy human plasma at 80 mg, po administered as four 20 mg immediate release tablets daily for 3 days during 10 hrs overnight fasting state measured after 3 day; format: ADME, organism-based; conditions: in vivo
In short: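 Healthy Caucasian men took tablets daily for 3 days with 240 ml water after 10-h fast. Plasma sampled 0.25–14 h after first and last doses, artemisone measured by LC/MS-MS. Accumulation ratio is Cmax or AUC0-∞ after last dose divided by that after first dose. Noncompartmental analysis, geometric means with 95% CI.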

C[C@H]1[C@H](N2CCS(=O)(=O)CC2)O[C@@H]2O[C@@]3(C)CC[C@H]4[C@H](C)CC[C@@H]1[C@@]24OO3 [ARTEMIFONE]
Cmax [1]: 50.5 ng/mL
CL/F [2]: 5640 mL/min
AUC at 10 h [3]: 184 ng·h/mL
Tmax [4]: 0.875 h
Tmax [5]: 0.25 h
AUC at 10 h [6]: 337 ng·h/mL
half-life [7]: 4.37 h
CL/F [8]: 3950 mL/min
MRT [9]: 2.64 h
Vd/F [10]: 8.93 L/kg
AUC at 10 h [11]: 29.5 ng·h/mL
Activity (Homo sapiens [12]): Non-toxic
CL/F [13]: 3500 mL/min
CL/F [14]: 3630 mL/min
MRT [15]: 3.53 h
AUC at 10 h [16]: 71.8 ng·h/mL
Activity (Homo sapiens [17]): Non-toxic
Cmax [18]: 83 ng/mL
IC50 (Plasmodium falciparum): 0.6 ng/mL (≈ 1.49 nM)
half-life [19]: 3.36 h
MRT [20]: 3.3 h
AUC at 10 h [21]: 343 ng·h/mL
Ratio (Plasma): 98.3%
